Measured values from ChEMBL document CHEMBL2375313, “Synthesis, in vitro antitumor evaluation and DNA-binding study of novel tetrahydroquinolines and some derived tricyclic and tetracyclic ring systems” (Eur J Med Chem, 2013).
In brackets after ≈: the same amount, converted by molar mass. Activity calls are given as the source filed them. No cut-off for these calls is given here.

Experiments:
HCT-116 = assay: Cytotoxicity against human HCT116 cells assessed as growth inhibition at 10 uM after 48 hrs by sulphorhodamine B assay; assay type: functional; conditions: HCT-116, 48 h, read-out: GI
Summary of the method: (§1)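 NCI-60 one-dose screen per the NCI Drug Evaluation Branch protocol. Cells given a single 10 µM concentration with 48 h continuous exposure. Growth estimated by sulphorhodamine B protein assay. Result expressed as percentage growth inhibition relative to untreated growth.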

RXF 393 = assay: Cytotoxicity against human RXF393 cells assessed as growth inhibition at 10 uM after 48 hrs by sulphorhodamine B assay; assay type: functional; conditions: RXF 393, 48 h, read-out: GI; summary of the method: as §1
[1] = Cytotoxicity against human EKVX cells assessed as growth inhibition at 10 uM after 48 hrs by sulphorhodamine B assay; assay type: functional; conditions: read-out: GI; summary of the method: as §1
CCRF-CEM = assay: Cytotoxicity against human CCRF-CEM cells assessed as growth inhibition at 10 uM after 48 hrs by sulphorhodamine B assay; assay type: functional; conditions: read-out: GI; summary of the method: as §1
SF-295 = assay: Cytotoxicity against human SF295 cells assessed as growth inhibition at 10 uM after 48 hrs by sulphorhodamine B assay; assay type: functional; conditions: SF-295, 48 h, read-out: GI; summary of the method: as §1
HCT-15 = assay: Cytotoxicity against human HCT15 cells assessed as growth inhibition at 10 uM after 48 hrs by sulphorhodamine B assay; assay type: functional; conditions: HCT-15, 48 h, read-out: GI; summary of the method: as §1
NCI-H23 = assay: Cytotoxicity against human NCI-H23 cells assessed as growth inhibition at 10 uM after 48 hrs by sulphorhodamine B assay; assay type: functional; conditions: NCI-H23, 48 h, read-out: GI; summary of the method: as §1
A498 = assay: Cytotoxicity against human A498 cells assessed as growth inhibition at 10 uM after 48 hrs by sulphorhodamine B assay; assay type: functional; conditions: A498, 48 h, read-out: GI; summary of the method: as §1
UACC-62 = assay: Cytotoxicity against human UACC62 cells assessed as growth inhibition at 10 uM after 48 hrs by sulphorhodamine B assay; assay type: functional; conditions: UACC-62, 48 h, read-out: GI; summary of the method: as §1
MCF7 = assay: Cytotoxicity against human MCF7 cells assessed as growth inhibition at 10 uM after 48 hrs by sulphorhodamine B assay; assay type: functional; conditions: MCF7, 48 h, read-out: GI; summary of the method: as §1
SK-MEL-5 = assay: Cytotoxicity against human SK-MEL-5 cells assessed as growth inhibition at 10 uM after 48 hrs by sulphorhodamine B assay; assay type: functional; conditions: SK-MEL-5, 48 h, read-out: GI; summary of the method: as §1
SNB-19 = assay: Cytotoxicity against human SNB19 cells assessed as growth inhibition at 10 uM after 48 hrs by sulphorhodamine B assay; assay type: functional; conditions: SNB-19, 48 h, read-out: GI; summary of the method: as §1
HOP-92 = assay: Cytotoxicity against human HOP92 cells assessed as growth inhibition at 10 uM after 48 hrs by sulphorhodamine B assay; assay type: functional; conditions: HOP-92, 48 h, read-out: GI; summary of the method: as §1
[2] = Displacement of methyl green from DNA (unknown origin) after 24 hrs
Summary of the method: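 DNA-methyl green complex was stirred in 0.05 M Tris-HCl pH 7.5 with 7.5 mmol MgSO4 at 37 °C for 24 h. Compound was dried down from EtOH in tubes and the DNA-methyl green solution added. A630 was read initially and after 24 h dark incubation at room temperature, corrected and normalized to untreated complex. IC50 is the concentration giving a 50% absorbance decrease; mean ± SD, n = 6.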

LOX IMVI = assay: Cytotoxicity against human LOXIMVI cells assessed as growth inhibition at 10 uM after 48 hrs by sulphorhodamine B assay; assay type: functional; conditions: read-out: GI; summary of the method: as §1
OVCAR-4 = assay: Cytotoxicity against human OVCAR4 cells assessed as growth inhibition at 10 uM after 48 hrs by sulphorhodamine B assay; assay type: functional; conditions: OVCAR-4, 48 h, read-out: GI; summary of the method: as §1
MDA-MB-435 = assay: Cytotoxicity against human MDA-MB-435 cells assessed as growth inhibition at 10 uM after 48 hrs by sulphorhodamine B assay; assay type: functional; conditions: MDA-MB-435, 48 h, read-out: GI; summary of the method: as §1
SNB-75 = assay: Cytotoxicity against human SNB75 cells assessed as growth inhibition at 10 uM after 48 hrs by sulphorhodamine B assay; assay type: functional; conditions: SNB-75, 48 h, read-out: GI; summary of the method: as §1
ACHN = assay: Cytotoxicity against human ACHN cells assessed as growth inhibition at 10 uM after 48 hrs by sulphorhodamine B assay; assay type: functional; conditions: read-out: GI; summary of the method: as §1
[3] = Binding affinity to DNA (unknown origin) at 5 mg/mL by RP-TLC plate analysis
Summary of the method: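 Reversed-phase C18 TLC plates pre-developed in methanol/water 8:2. Compound spotted at origin (5 mg/mL in methanol), then DNA (1 mg/mL in water/methanol 8:2) applied at the same spot. Plates developed in the same eluent; DNA located by anisaldehyde spray (blue). Ethidium bromide as positive control.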

A549 = assay: Cytotoxicity against human A549 cells assessed as growth inhibition at 10 uM after 48 hrs by sulphorhodamine B assay; assay type: functional; conditions: A549, 48 h, read-out: GI; summary of the method: as §1
HL-60(TB) = assay: Cytotoxicity against human HL-60(TB) cells assessed as growth inhibition at 10 uM after 48 hrs by sulphorhodamine B assay; assay type: functional; conditions: HL-60, 48 h, read-out: GI
Summary of the method: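 NCI-60 one-dose primary screen run to the Drug Evaluation Branch protocol. Cells are exposed to a single 10 µM concentration for 48 h continuously, and growth is read by SRB protein assay. Data are reported as percent growth of treated cells, expressed as % growth inhibition.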

SK-OV-3 = assay: Cytotoxicity against human SKOV3 cells assessed as growth inhibition at 10 uM after 48 hrs by sulphorhodamine B assay; assay type: functional; conditions: SK-OV-3, 48 h, read-out: GI; summary of the method: as §1
SK-MEL-2 = assay: Cytotoxicity against human SK-MEL-2 cells assessed as growth inhibition at 10 uM after 48 hrs by sulphorhodamine B assay; assay type: functional; conditions: SK-MEL-2, 48 h, read-out: GI; summary of the method: as §1
DU-145 = assay: Cytotoxicity against human DU145 cells assessed as growth inhibition at 10 uM after 48 hrs by sulphorhodamine B assay; assay type: functional; conditions: DU-145, 48 h, read-out: GI; summary of the method: as §1
PC-3 = assay: Cytotoxicity against human PC3 cells assessed as growth inhibition at 10 uM after 48 hrs by sulphorhodamine B assay; assay type: functional; conditions: PC-3, 48 h, read-out: GI; summary of the method: as §1
NCI/ADR-RES = assay: Cytotoxicity against human NCI/ADR-RES cells assessed as growth inhibition at 10 uM after 48 hrs by sulphorhodamine B assay; assay type: functional; conditions: read-out: GI; summary of the method: as §1
MOLT-4 = assay: Cytotoxicity against human MOLT4 cells assessed as growth inhibition at 10 uM after 48 hrs by sulphorhodamine B assay; assay type: functional; conditions: MOLT-4, 48 h, read-out: GI; summary of the method: as §1
SR = assay: Cytotoxicity against human SR cells assessed as growth inhibition at 10 uM after 48 hrs by sulphorhodamine B assay; assay type: functional; conditions: read-out: GI; summary of the method: as §1
CAKI-1 = assay: Cytotoxicity against human Caki1 cells assessed as growth inhibition at 10 uM after 48 hrs by sulphorhodamine B assay; assay type: functional; conditions: CAKI-1, 48 h, read-out: GI; summary of the method: as §1
T47D = assay: Cytotoxicity against human T47D cells assessed as growth inhibition at 10 uM after 48 hrs by sulphorhodamine B assay; assay type: functional; conditions: read-out: GI; summary of the method: as §1
U-251 = assay: Cytotoxicity against human U251 cells assessed as growth inhibition at 10 uM after 48 hrs by sulphorhodamine B assay; assay type: functional; conditions: U-251, 48 h, read-out: GI; summary of the method: as §1
M14 = assay: Cytotoxicity against human M14 cells assessed as growth inhibition at 10 uM after 48 hrs by sulphorhodamine B assay; assay type: functional; conditions: M14, 48 h, read-out: GI; summary of the method: as §1
HT-29 = assay: Cytotoxicity against human HT-29 cells assessed as growth inhibition at 10 uM after 48 hrs by sulphorhodamine B assay; assay type: functional; conditions: HT-29, 48 h, read-out: GI; summary of the method: as §1
NCI-H522 = assay: Cytotoxicity against human NCI-H522 cells assessed as growth inhibition at 10 uM after 48 hrs by sulphorhodamine B assay; assay type: functional; conditions: NCI-H522, 48 h, read-out: GI; summary of the method: as §1
Hs-578T = assay: Cytotoxicity against human Hs578T cells assessed as growth inhibition at 10 uM after 48 hrs by sulphorhodamine B assay; assay type: functional; conditions: read-out: GI; summary of the method: as §1
K562 = assay: Cytotoxicity against human K562 cells assessed as growth inhibition at 10 uM after 48 hrs by sulphorhodamine B assay; assay type: functional; conditions: K562, 48 h, read-out: GI; summary of the method: as §1
OVCAR-5 = assay: Cytotoxicity against human OVCAR5 cells assessed as growth inhibition at 10 uM after 48 hrs by sulphorhodamine B assay; assay type: functional; conditions: OVCAR-5, 48 h, read-out: GI; summary of the method: as §1
UO-31 = assay: Cytotoxicity against human UO31 cells assessed as growth inhibition at 10 uM after 48 hrs by sulphorhodamine B assay; assay type: functional; conditions: UO-31, 48 h, read-out: GI; summary of the method: as §1
SF-268 = assay: Cytotoxicity against human SF268 cells assessed as growth inhibition at 10 uM after 48 hrs by sulphorhodamine B assay; assay type: functional; conditions: SF-268, 48 h, read-out: GI; summary of the method: as §1
IGROV-1 = assay: Cytotoxicity against human IGROV1 cells assessed as growth inhibition at 10 uM after 48 hrs by sulphorhodamine B assay; assay type: functional; conditions: IGROV-1, 48 h, read-out: GI; summary of the method: as §1
RPMI-8226 = assay: Cytotoxicity against human RPMI8226 cells assessed as growth inhibition at 10 uM after 48 hrs by sulphorhodamine B assay; assay type: functional; conditions: RPMI-8226, 48 h, read-out: GI; summary of the method: as §1

CC1CCCc2c1nc1[nH]c(=S)nc(N)c1c2-c1ccc(Cl)cc1 (configuration not stated)
inhibition of growth at 10 µM (HCT-116): 10.5%
inhibition of growth at 10 µM (RXF 393): < 10%
inhibition of growth at 10 µM [1]: 14.5%
inhibition of growth at 10 µM (CCRF-CEM): 28.8%
inhibition of growth at 10 µM (SF-295): < 10%
inhibition of growth at 10 µM (HCT-15): 14.3%
inhibition of growth at 10 µM (NCI-H23): 10.1%
inhibition of growth at 10 µM (A498): 11.5%
inhibition of growth at 10 µM (UACC-62): 15.8%
inhibition of growth at 10 µM (MCF7): 10.4%
inhibition of growth at 10 µM (SK-MEL-5): 10.3%
inhibition of growth at 10 µM (SNB-19): 10%
inhibition of growth at 10 µM (HOP-92): < 10%
IC50 [2]: 0.151 µg/mL (≈ 0.423 µM)
inhibition of growth at 10 µM (LOX IMVI): < 10%
inhibition of growth at 10 µM (OVCAR-4): < 10%
inhibition of growth at 10 µM (MDA-MB-435): < 10%
inhibition of growth at 10 µM (SNB-75): 10.2%
inhibition of growth at 10 µM (ACHN): < 10%
Activity [3]: Active
inhibition of growth at 10 µM (A549): < 10%
inhibition of growth at 10 µM (HL-60(TB)): 10%
inhibition of growth at 10 µM (SK-OV-3): < 10%
inhibition of growth at 10 µM (SK-MEL-2): 11.4%
inhibition of growth at 10 µM (DU-145): < 10%
inhibition of growth at 10 µM (PC-3): 56.7%
inhibition of growth at 10 µM (NCI/ADR-RES): < 10%
inhibition of growth at 10 µM (MOLT-4): 26.2%
inhibition of growth at 10 µM (SR): 25.8%
inhibition of growth at 10 µM (CAKI-1): 31.3%
inhibition of growth at 10 µM (T47D): 15.2%
inhibition of growth at 10 µM (U-251): < 10%
inhibition of growth at 10 µM (M14): < 10%
inhibition of growth at 10 µM (HT-29): < 10%
inhibition of growth at 10 µM (NCI-H522): 10%
inhibition of growth at 10 µM (Hs-578T): < 10%
inhibition of growth at 10 µM (K562): 15%
inhibition of growth at 10 µM (OVCAR-5): < 10%
inhibition of growth at 10 µM (UO-31): < 10%
inhibition of growth at 10 µM (SF-268): 18.8%
inhibition of growth at 10 µM (IGROV-1): 10%
inhibition of growth at 10 µM (RPMI-8226): 37%
